{"source": "ChEMBL document CHEMBL1629583", "about": "“Establishment of in vitro susceptibility testing methodologies and comparative activities of piperacillin in combination with the penem {beta}-lactamase inhibitor BLI-489” (2009)", "type_in_all_cases": "functional", "key": {"Klebsiella pneumoniae": {"system": "Klebsiella pneumoniae", "experiment": "Antimicrobial activity against class A extended spectrum beta-lactamase- producing Klebsiella pneumoniae clinical isolate after 18 to 22 hrs by broth microdilution method in presence of beta-lactamase inhibitor Tazobactam", "in_short": "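CLSI broth microdilution of piperacillin-tazobactam in Mueller-Hinton II broth with serial dilutions. Inoculum was 10^5 CFU/ml. Incubation was 18 to 22 h at 35°C in ambient air. MIC was read as the lowest concentration giving complete inhibition of growth visible to the unaided eye.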"}, "Citrobacter freundii [1]": {"system": "Citrobacter freundii", "experiment": "Antimicrobial activity against Citrobacter freundii clinical isolate after 18 to 22 hrs by broth microdilution method in presence of beta-lactamase inhibitor Tazobactam", "in_short": "(§1)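 Piperacillin-tazobactam was tested on recent clinical isolates by CLSI broth microdilution in Mueller-Hinton II broth, with tazobactam at constant 4 μg/ml. Wells held 10^5 CFU/ml and were incubated 18 to 22 h at 35°C in ambient air. MIC was the lowest concentration with no growth visible to the unaided eye.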"}, "Providencia rettgeri": {"system": "Providencia rettgeri", "experiment": "Antimicrobial activity against Providencia rettgeri clinical isolate after 18 to 22 hrs by broth microdilution method in presence of beta-lactamase inhibitor Tazobactam", "in_short": "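Piperacillin-tazobactam was tested by CLSI broth microdilution in Mueller-Hinton II broth against clinical isolates. Inoculum was 10^5 CFU/ml, with 18 to 22 h incubation at 35°C in ambient air. MIC was read as the lowest concentration completely inhibiting visible growth.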"}, "Klebsiella aerogenes [2]": {"system": "Klebsiella aerogenes", "experiment": "Antimicrobial activity against Enterobacter aerogenes clinical isolate after 18 to 22 hrs by broth microdilution method in presence of beta-lactamase inhibitor BLI-489", "in_short": "(§2)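 CLSI broth microdilution in Mueller-Hinton II broth. Piperacillin serial dilutions were combined with BLI-489 held constant at 4 μg/ml. Inoculum was 10^5 CFU/ml. Plates were incubated 18 to 22 h at 35°C in ambient air. MIC was the lowest concentration completely inhibiting growth seen by the unaided eye. Piperacillin-tazobactam interpretive criteria were applied.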"}, "Streptococcus pneumoniae": {"system": "Streptococcus pneumoniae", "experiment": "Antimicrobial activity against penicillin-intermediate Streptococcus pneumoniae clinical isolate after 18 to 22 hrs by broth microdilution method in presence of beta-lactamase inhibitor Tazobactam", "in_short": "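Broth microdilution per CLSI in Mueller-Hinton II broth supplemented with 5% lysed horse blood, using serial dilutions of piperacillin-tazobactam. Inoculum was 10^5 CFU/ml. Incubation was 18 to 22 h at 35°C in ambient air. MIC was the lowest concentration with no growth visible to the unaided eye.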"}, "Enterobacter cloacae": {"system": "Enterobacter cloacae", "experiment": "Antimicrobial activity against AmpC beta-lactamase-producing Enterobacter cloacae clinical isolate after 18 to 22 hrs by broth microdilution method in presence of beta-lactamase inhibitor Tazobactam", "in_short": "as §1"}, "Klebsiella aerogenes [3]": {"system": "Klebsiella aerogenes", "experiment": "Antimicrobial activity against AmpC beta-lactamase-producing Enterobacter aerogenes clinical isolate after 18 to 22 hrs by broth microdilution method in presence of beta-lactamase inhibitor BLI-489", "in_short": "as §2"}, "Acinetobacter lwoffii": {"system": "Acinetobacter lwoffii", "experiment": "Antimicrobial activity against Acinetobacter lwoffii clinical isolate after 18 to 22 hrs by broth microdilution method in presence of beta-lactamase inhibitor BLI-489", "in_short": "as §2"}, "Citrobacter freundii [4]": {"system": "Citrobacter freundii", "experiment": "Antimicrobial activity against AmpC beta-lactamase-producing Citrobacter freundii clinical isolate after 18 to 22 hrs by broth microdilution method in presence of beta-lactamase inhibitor BLI-489", "in_short": "as §2"}, "Escherichia coli [5]": {"system": "Escherichia coli", "experiment": "Antimicrobial activity against Escherichia coli clinical isolate after 18 to 22 hrs by broth microdilution method in presence of beta-lactamase inhibitor Tazobactam"}, "Clostridium perfringens": {"system": "Clostridium perfringens", "experiment": "Antimicrobial activity against Clostridium perfringens clinical isolate after 18 to 22 hrs by broth microdilution method in presence of beta-lactamase inhibitor BLI-489"}, "Haemophilus influenzae": {"system": "Haemophilus influenzae", "experiment": "Antimicrobial activity against beta-lactamase-producing Haemophilus influenzae clinical isolate after 18 to 22 hrs by broth microdilution method in presence of beta-lactamase inhibitor Tazobactam", "in_short": "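[…] was used for CLSI broth microdilution with piperacillin-tazobactam. Inoculum was 10^5 CFU/ml, incubated 18 to 22 h at 35°C in ambient air. MIC was the lowest concentration with no growth visible to the unaided eye.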"}, "[6]": {"system": "Bacteroides thetaiotaomicron", "experiment": "Antimicrobial activity against Bacteroides thetaiotaomicron clinical isolate after 18 to 22 hrs by broth microdilution method"}, "[7]": {"system": "Haemophilus parainfluenzae", "experiment": "Antimicrobial activity against Haemophilus parainfluenzae clinical isolate after 18 to 22 hrs by broth microdilution method in presence of beta-lactamase inhibitor BLI-489", "in_short": "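Haemophilus isolates were tested in Haemophilus test medium by CLSI broth microdilution. Serial piperacillin dilutions carried BLI-489 fixed at 4 μg/ml. Inoculum was 10^5 CFU/ml, incubated 18 to 22 h at 35°C in ambient air. MIC was the lowest concentration completely inhibiting growth by eye.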"}, "[8]": {"system": "Acinetobacter haemolyticus", "experiment": "Antimicrobial activity against Acinetobacter haemolyticus clinical isolate after 18 to 22 hrs by broth microdilution method in presence of beta-lactamase inhibitor BLI-489", "in_short": "as §2"}, "Proteus vulgaris": {"system": "Proteus vulgaris", "experiment": "Antimicrobial activity against Proteus vulgaris clinical isolate after 18 to 22 hrs by broth microdilution method in presence of beta-lactamase inhibitor BLI-489", "in_short": "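CLSI broth microdilution in Mueller-Hinton II broth. Serial dilutions of piperacillin were tested with BLI-489 held at a constant 4 μg/ml. Inoculum was 10^5 CFU/ml. Plates were incubated 18 to 22 h at 35°C in ambient air. MIC was the lowest concentration giving complete growth inhibition by unaided eye.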"}, "Acinetobacter baumannii": {"system": "Acinetobacter baumannii", "experiment": "Antimicrobial activity against Acinetobacter baumannii clinical isolate after 18 to 22 hrs by broth microdilution method in presence of beta-lactamase inhibitor Tazobactam", "in_short": "as §1"}, "Enterococcus durans": {"system": "Enterococcus durans", "experiment": "Antimicrobial activity against Enterococcus durans clinical isolate after 18 to 22 hrs by broth microdilution method in presence of beta-lactamase inhibitor BLI-489", "in_short": "as §2"}, "Parvimonas micra": {"system": "Parvimonas micra", "experiment": "Antimicrobial activity against Peptostreptococcus micros clinical isolate after 18 to 22 hrs by broth microdilution method in presence of beta-lactamase inhibitor Tazobactam"}, "Escherichia coli [9]": {"system": "Escherichia coli", "experiment": "Antimicrobial activity against class A extended spectrum beta-lactamase- producing Escherichia coli clinical isolate after 18 to 22 hrs by broth microdilution method in presence of beta-lactamase inhibitor BLI-489", "in_short": "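Piperacillin serially diluted with BLI-489 held at a constant 4 μg/ml, by CLSI broth microdilution in Mueller-Hinton II broth. Inoculum was 10^5 CFU/ml. Plates were incubated 18 to 22 h at 35°C in ambient air. MIC was the lowest concentration completely inhibiting growth seen by the unaided eye.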"}, "Escherichia coli [10]": {"system": "Escherichia coli", "experiment": "Antimicrobial activity against AmpC beta-lactamase-producing Escherichia coli clinical isolate after 18 to 22 hrs by broth microdilution method in presence of beta-lactamase inhibitor Tazobactam", "in_short": "as §1"}}}
{"smiles": "CCN1CCN(C(=O)N[C@@H](C(=O)N[C@@H]2C(=O)N3[C@@H]2SC(C)(C)[C@@H]3C(=O)O)c2ccccc2)C(=O)C1=O", "note": "[PIPERACILLIN]", "values": [{"measurement": "MIC50", "setting": "Klebsiella pneumoniae", "value": 32, "unit": "µg/mL"}, {"measurement": "MIC90", "setting": "Klebsiella pneumoniae", "value": "> 128", "unit": "µg/mL"}, {"measurement": "MIC50", "setting": "Citrobacter freundii [1]", "value": 64, "unit": "µg/mL"}, {"measurement": "MIC90", "setting": "Citrobacter freundii [1]", "value": 128, "unit": "µg/mL"}, {"measurement": "MIC50", "setting": "Providencia rettgeri", "value": 2, "unit": "µg/mL"}, {"measurement": "MIC90", "setting": "Providencia rettgeri", "value": 16, "unit": "µg/mL"}, {"measurement": "MIC50", "setting": "Klebsiella aerogenes [2]", "value": 2, "unit": "µg/mL"}, {"measurement": "MIC90", "setting": "Klebsiella aerogenes [2]", "value": 64, "unit": "µg/mL"}, {"measurement": "MIC50", "setting": "Streptococcus pneumoniae", "value": 0.5, "unit": "µg/mL"}, {"measurement": "MIC90", "setting": "Streptococcus pneumoniae", "value": 1, "unit": "µg/mL"}, {"measurement": "MIC50", "setting": "Enterobacter cloacae", "value": 8, "unit": "µg/mL"}, {"measurement": "MIC90", "setting": "Enterobacter cloacae", "value": 32, "unit": "µg/mL"}, {"measurement": "MIC50", "setting": "Klebsiella aerogenes [3]", "value": 2, "unit": "µg/mL"}, {"measurement": "MIC90", "setting": "Klebsiella aerogenes [3]", "value": 8, "unit": "µg/mL"}, {"measurement": "MIC50", "setting": "Acinetobacter lwoffii", "value": 4, "unit": "µg/mL"}, {"measurement": "MIC90", "setting": "Acinetobacter lwoffii", "value": 16, "unit": "µg/mL"}, {"measurement": "MIC50", "setting": "Citrobacter freundii [4]", "value": 4, "unit": "µg/mL"}, {"measurement": "MIC90", "setting": "Citrobacter freundii [4]", "value": 64, "unit": "µg/mL"}, {"measurement": "MIC50", "setting": "Escherichia coli [5]", "value": 2, "unit": "µg/mL"}, {"measurement": "MIC90", "setting": "Escherichia coli [5]", "value": 2, "unit": "µg/mL"}, {"measurement": "MIC", "setting": "Clostridium perfringens", "value": "≤ 0.015", "unit": "µg/mL"}, {"measurement": "MIC50", "setting": "Clostridium perfringens", "value": "≤ 0.015", "unit": "µg/mL"}, {"measurement": "MIC90", "setting": "Clostridium perfringens", "value": "≤ 0.015", "unit": "µg/mL"}, {"measurement": "MIC50", "setting": "Haemophilus influenzae", "value": 0.008, "unit": "µg/mL"}, {"measurement": "MIC90", "setting": "Haemophilus influenzae", "value": 0.03, "unit": "µg/mL"}, {"measurement": "MIC50", "setting": "[6]", "value": 32, "unit": "µg/mL"}, {"measurement": "MIC90", "setting": "[6]", "value": "> 128", "unit": "µg/mL"}, {"measurement": "MIC", "setting": "[7]", "value": "≤ 0.004", "unit": "µg/mL"}, {"measurement": "MIC50", "setting": "[7]", "value": "≤ 0.004", "unit": "µg/mL"}, {"measurement": "MIC90", "setting": "[7]", "value": "≤ 0.004", "unit": "µg/mL"}, {"measurement": "MIC50", "setting": "[8]", "value": 4, "unit": "µg/mL"}, {"measurement": "MIC90", "setting": "[8]", "value": 16, "unit": "µg/mL"}, {"measurement": "MIC50", "setting": "Proteus vulgaris", "value": 0.5, "unit": "µg/mL"}, {"measurement": "MIC90", "setting": "Proteus vulgaris", "value": 1, "unit": "µg/mL"}, {"measurement": "MIC50", "setting": "Acinetobacter baumannii", "value": "> 128", "unit": "µg/mL"}, {"measurement": "MIC90", "setting": "Acinetobacter baumannii", "value": "> 128", "unit": "µg/mL"}, {"measurement": "MIC50", "setting": "Enterococcus durans", "value": 2, "unit": "µg/mL"}, {"measurement": "MIC90", "setting": "Enterococcus durans", "value": 8, "unit": "µg/mL"}, {"measurement": "MIC50", "setting": "Parvimonas micra", "value": 0.03, "unit": "µg/mL"}, {"measurement": "MIC90", "setting": "Parvimonas micra", "value": 0.25, "unit": "µg/mL"}, {"measurement": "MIC50", "setting": "Escherichia coli [9]", "value": 64, "unit": "µg/mL"}, {"measurement": "MIC90", "setting": "Escherichia coli [9]", "value": 128, "unit": "µg/mL"}, {"measurement": "MIC50", "setting": "Escherichia coli [10]", "value": 4, "unit": "µg/mL"}, {"measurement": "MIC90", "setting": "Escherichia coli [10]", "value": 8, "unit": "µg/mL"}]}
